According to ChEMBL document CHEMBL4765238, “Structure-Based Discovery and Optimization of Benzo[ d]isoxazole Derivatives as Potent and Selective BET Inhibitors for Potential Treatment of Castration-Resistant Prostate Cancer (CRPC)” (J Med Chem, 2018):

What was measured:
[1] = biological target: Histone-lysine N-methyltransferase ASH1L (Homo sapiens) (UniProt Q9NR48); test: Binding affinity to human recombinant His6-tagged ASH1L (E2433 to E2564 residues) expressed in Escherichia coli BL21 (DE3) cells assessed as change in melting temperature at 200 uM incubated for 30 mins by SYPRO orange dye based thermal shift assay
Method in brief: (§1)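 Thermal shift assay measuring change in melting temperature of each isolated bromodomain module in the presence of compound versus without.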

[2] = biological target: Transcription initiation factor TFIID subunit 1 (Homo sapiens) (UniProt P21675); test: Binding affinity to human recombinant His6-tagged TAF1 bromodomain 1 (R1377 to D1503 residues) expressed in Escherichia coli BL21 (DE3) cells assessed as change in melting temperature at 200 uM incubated for 30 mins by SYPRO orange dye based thermal shift assay; method in brief: as §1
[3] = biological target: CREB-binding protein (Homo sapiens) (UniProt Q92793); test: Binding affinity to human recombinant His6-tagged CREBBP (R1081 to G1197 residues) expressed in Escherichia coli BL21 (DE3) cells assessed as change in melting temperature at 200 uM incubated for 30 mins by SYPRO orange dye based thermal shift assay; method in brief: as §1
[4] = test system: VCaP; test: Antiproliferative activity against AR-positive human VCaP cells assessed as reduction in cell viability incubated for 144 hrs by cell-titer glo assay; format: functional, cell-based
Method in brief: (§2)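 Prostate cancer cells treated across a concentration range; viability read by CellTiter-Glo luminescence; experiments in triplicate; IC50 derived from the dose–response curves.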

[5] = biological target: T1, Bromodomain-containing protein 4 (Homo sapiens, UniProt O60885); test: Binding affinity to human recombinant His6-tagged BRD4 bromodomain 1 (N44 to E168 residues) expressed in Escherichia coli BL21 (DE3) cells assessed as change in enthalpy incubated for 1 hr by isothermal titration calorimetry
[6] = biological target: Histone acetyltransferase p300 (Homo sapiens) (UniProt Q09472); test: Binding affinity to human recombinant His6-tagged EP300 (A1040 to G1161 residues) expressed in Escherichia coli BL21 (DE3) cells assessed as change in melting temperature at 200 uM incubated for 30 mins by SYPRO orange dye based thermal shift assay; method in brief: as §1
Histone acetyltransferase p300 (Homo sapiens), sequence (Q09472 whole entry, the tested form may be a part): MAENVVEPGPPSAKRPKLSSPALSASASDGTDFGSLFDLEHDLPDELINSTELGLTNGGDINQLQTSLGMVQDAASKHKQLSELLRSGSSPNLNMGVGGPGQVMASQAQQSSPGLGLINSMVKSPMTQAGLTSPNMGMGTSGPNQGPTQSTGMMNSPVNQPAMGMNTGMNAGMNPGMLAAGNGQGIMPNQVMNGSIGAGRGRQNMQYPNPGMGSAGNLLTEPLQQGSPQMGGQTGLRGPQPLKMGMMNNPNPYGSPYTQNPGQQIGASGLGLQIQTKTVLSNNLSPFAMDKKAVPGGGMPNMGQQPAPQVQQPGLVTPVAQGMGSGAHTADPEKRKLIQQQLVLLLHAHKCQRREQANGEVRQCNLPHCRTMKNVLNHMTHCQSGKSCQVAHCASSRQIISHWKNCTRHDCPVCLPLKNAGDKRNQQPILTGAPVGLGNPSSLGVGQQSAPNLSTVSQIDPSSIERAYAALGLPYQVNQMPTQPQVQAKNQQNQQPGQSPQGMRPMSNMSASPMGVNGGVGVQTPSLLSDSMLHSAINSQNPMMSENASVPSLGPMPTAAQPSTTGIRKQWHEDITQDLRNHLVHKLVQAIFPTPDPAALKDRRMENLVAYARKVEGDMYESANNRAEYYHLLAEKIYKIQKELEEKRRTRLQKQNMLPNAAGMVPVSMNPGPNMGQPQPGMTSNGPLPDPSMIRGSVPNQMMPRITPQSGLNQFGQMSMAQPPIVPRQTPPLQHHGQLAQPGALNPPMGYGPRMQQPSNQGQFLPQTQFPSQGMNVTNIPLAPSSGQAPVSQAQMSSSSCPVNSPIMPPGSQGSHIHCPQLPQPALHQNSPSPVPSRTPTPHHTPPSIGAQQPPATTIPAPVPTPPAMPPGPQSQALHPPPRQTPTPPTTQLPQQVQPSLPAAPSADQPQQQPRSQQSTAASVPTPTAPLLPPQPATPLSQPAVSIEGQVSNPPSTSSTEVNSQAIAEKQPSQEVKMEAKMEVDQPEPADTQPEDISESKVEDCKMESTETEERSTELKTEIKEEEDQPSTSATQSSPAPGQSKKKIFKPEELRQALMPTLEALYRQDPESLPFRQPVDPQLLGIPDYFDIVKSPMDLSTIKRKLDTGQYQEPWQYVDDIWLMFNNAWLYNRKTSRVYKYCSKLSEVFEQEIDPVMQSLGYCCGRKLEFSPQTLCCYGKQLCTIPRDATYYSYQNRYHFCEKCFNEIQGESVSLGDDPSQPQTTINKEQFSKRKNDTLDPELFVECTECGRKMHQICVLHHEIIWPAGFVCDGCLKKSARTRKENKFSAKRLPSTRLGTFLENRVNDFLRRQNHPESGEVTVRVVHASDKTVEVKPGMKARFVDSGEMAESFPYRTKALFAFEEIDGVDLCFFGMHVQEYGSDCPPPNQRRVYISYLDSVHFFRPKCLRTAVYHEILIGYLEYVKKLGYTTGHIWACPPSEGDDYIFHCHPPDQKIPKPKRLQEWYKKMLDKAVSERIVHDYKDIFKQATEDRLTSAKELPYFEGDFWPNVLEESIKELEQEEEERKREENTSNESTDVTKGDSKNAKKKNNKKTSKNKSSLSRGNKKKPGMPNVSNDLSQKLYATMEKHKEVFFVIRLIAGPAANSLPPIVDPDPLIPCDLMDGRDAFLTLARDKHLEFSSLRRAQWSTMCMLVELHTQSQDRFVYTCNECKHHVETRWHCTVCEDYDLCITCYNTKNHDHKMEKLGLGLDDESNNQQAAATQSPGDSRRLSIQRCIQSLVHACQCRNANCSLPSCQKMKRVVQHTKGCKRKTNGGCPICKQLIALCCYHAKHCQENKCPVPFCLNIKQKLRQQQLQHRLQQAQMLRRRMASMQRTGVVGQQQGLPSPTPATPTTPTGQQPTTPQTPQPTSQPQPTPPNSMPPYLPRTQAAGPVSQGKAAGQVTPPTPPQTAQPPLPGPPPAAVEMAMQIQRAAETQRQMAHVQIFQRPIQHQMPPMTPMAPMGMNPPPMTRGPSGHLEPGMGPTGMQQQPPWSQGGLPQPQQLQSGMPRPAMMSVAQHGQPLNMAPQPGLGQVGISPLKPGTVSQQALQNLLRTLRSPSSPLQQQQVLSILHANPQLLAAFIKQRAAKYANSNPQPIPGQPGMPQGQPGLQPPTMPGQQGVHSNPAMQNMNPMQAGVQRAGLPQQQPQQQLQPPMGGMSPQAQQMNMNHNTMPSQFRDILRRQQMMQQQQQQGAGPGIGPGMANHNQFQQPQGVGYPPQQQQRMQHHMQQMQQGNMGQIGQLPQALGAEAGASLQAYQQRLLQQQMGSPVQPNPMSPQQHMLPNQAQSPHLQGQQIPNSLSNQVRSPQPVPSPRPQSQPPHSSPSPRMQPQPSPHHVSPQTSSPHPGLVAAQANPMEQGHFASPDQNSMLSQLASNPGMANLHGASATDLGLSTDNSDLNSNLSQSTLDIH

[7] = biological target: T1, Bromodomain-containing protein 4; test: Inhibition of HYSGRGK(Ac)GGK(Ac)GLGK(Ac)GGAK(Ac)RHRK(Biotin)-OH binding to recombinant human His6-tagged BRD4 bromodomain 1 (N44 to E168 residues) expressed in Escherichia coli BL21 (DE3) cells measured after 2 hrs by Alphascreen assay
[8] = biological target: Bromodomain adjacent to zinc finger domain protein 2B (Homo sapiens) (UniProt Q9UIF8); test: Binding affinity to human recombinant His6-tagged BAZ2B (S1858 to S1972 residues) expressed in Escherichia coli BL21 (DE3) cells assessed as change in melting temperature at 200 uM incubated for 30 mins by SYPRO orange dye based thermal shift assay; method in brief: as §1
Bromodomain adjacent to zinc finger domain protein 2B (Homo sapiens), sequence (Q9UIF8 whole entry, the tested form may be a part): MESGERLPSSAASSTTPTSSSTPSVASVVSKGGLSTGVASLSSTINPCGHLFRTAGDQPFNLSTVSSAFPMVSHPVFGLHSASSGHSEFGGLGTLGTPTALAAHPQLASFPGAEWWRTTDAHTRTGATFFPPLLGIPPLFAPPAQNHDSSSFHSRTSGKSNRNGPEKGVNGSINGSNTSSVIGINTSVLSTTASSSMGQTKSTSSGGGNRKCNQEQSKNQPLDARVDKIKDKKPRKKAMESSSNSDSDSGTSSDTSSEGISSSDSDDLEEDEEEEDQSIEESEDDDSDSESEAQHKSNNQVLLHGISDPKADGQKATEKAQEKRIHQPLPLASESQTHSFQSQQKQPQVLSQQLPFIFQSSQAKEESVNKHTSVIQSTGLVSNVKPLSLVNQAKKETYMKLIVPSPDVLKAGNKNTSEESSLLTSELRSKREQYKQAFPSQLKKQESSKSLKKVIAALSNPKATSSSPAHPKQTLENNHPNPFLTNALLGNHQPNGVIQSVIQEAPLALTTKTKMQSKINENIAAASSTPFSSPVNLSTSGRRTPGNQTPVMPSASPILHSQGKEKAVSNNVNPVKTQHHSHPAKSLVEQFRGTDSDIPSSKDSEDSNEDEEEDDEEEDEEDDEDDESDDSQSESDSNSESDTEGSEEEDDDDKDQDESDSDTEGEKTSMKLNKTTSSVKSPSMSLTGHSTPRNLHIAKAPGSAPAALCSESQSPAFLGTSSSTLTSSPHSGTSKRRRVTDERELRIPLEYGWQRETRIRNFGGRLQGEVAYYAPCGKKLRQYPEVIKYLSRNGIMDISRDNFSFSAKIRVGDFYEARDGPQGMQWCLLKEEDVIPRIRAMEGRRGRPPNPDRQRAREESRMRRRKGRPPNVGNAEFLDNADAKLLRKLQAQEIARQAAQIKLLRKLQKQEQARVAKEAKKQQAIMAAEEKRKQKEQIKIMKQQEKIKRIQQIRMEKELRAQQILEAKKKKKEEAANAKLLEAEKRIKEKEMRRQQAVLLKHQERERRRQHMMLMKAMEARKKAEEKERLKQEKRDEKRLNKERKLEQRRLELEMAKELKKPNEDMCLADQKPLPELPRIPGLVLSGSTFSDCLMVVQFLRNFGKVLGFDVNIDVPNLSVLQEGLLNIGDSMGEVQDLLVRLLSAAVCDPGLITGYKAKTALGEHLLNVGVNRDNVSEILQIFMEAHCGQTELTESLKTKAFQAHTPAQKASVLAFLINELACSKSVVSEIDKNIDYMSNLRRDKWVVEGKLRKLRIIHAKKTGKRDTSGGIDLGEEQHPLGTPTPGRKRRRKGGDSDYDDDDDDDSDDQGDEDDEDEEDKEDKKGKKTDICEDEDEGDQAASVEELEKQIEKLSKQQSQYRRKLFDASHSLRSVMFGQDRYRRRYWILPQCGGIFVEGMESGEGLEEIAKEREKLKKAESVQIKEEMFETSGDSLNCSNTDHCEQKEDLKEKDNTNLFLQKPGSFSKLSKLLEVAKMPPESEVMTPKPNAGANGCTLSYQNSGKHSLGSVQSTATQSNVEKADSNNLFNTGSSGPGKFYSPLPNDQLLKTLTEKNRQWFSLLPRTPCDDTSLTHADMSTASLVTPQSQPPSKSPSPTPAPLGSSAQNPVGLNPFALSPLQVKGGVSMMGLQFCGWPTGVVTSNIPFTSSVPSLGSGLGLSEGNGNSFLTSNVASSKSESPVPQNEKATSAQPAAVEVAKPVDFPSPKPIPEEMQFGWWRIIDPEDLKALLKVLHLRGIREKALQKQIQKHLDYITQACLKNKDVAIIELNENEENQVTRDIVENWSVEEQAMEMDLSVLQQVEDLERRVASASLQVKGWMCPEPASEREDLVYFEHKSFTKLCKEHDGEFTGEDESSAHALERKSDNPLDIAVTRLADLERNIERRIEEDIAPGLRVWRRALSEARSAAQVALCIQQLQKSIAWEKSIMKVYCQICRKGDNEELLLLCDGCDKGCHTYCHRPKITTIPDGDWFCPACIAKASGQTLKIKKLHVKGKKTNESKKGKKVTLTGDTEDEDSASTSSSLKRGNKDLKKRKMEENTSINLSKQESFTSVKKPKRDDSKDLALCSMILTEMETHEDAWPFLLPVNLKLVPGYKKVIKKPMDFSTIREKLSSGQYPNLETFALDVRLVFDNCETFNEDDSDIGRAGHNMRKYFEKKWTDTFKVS

[9] = test system: LNCaP C4-2B; test: Antiproliferative activity against AR-positive human C4-2B cells assessed as reduction in cell viability incubated for 96 hrs by cell-titer glo assay; format: functional, cell-based; method in brief: as §2
[10] = biological target: T1, Bromodomain-containing protein 4; test: Binding affinity to human recombinant His6-tagged BRD4 bromodomain 1 (N44 to E168 residues) expressed in Escherichia coli BL21 (DE3) cells assessed as gibbs free energy change incubated for 1 hr by isothermal titration calorimetry
[11] = test system: LNCaP; test: Antiproliferative activity against AR-positive human LNCAP cells assessed as reduction in cell viability incubated for 96 hrs by cell-titer glo assay; format: functional, cell-based; method in brief: as §2
[12] = biological target: Bromodomain-containing protein 2 (Homo sapiens) (UniProt P25440); test: Binding affinity to human recombinant His6-tagged BRD2 bromodomain 1 (K77 to N194 residues) expressed in Escherichia coli BL21 (DE3) cells assessed as change in melting temperature at 200 uM incubated for 30 mins by SYPRO orange dye based thermal shift assay; method in brief: as §1
[13] = biological target: T1, Bromodomain-containing protein 4; test: Binding affinity to human recombinant His6-tagged BRD4 bromodomain 1 (N44 to E168 residues) expressed in Escherichia coli BL21 (DE3) cells assessed as change in entropy incubated for 1 hr by isothermal titration calorimetry
[14] = biological target: T2, Bromodomain-containing protein 1 (Homo sapiens) (UniProt O95696); test: Binding affinity to human recombinant His6-tagged BRD1 (E556 to A688 residues) expressed in Escherichia coli BL21 (DE3) cells assessed as change in melting temperature at 200 uM incubated for 30 mins by SYPRO orange dye based thermal shift assay; method in brief: as §1
T2 sequence (whole entry): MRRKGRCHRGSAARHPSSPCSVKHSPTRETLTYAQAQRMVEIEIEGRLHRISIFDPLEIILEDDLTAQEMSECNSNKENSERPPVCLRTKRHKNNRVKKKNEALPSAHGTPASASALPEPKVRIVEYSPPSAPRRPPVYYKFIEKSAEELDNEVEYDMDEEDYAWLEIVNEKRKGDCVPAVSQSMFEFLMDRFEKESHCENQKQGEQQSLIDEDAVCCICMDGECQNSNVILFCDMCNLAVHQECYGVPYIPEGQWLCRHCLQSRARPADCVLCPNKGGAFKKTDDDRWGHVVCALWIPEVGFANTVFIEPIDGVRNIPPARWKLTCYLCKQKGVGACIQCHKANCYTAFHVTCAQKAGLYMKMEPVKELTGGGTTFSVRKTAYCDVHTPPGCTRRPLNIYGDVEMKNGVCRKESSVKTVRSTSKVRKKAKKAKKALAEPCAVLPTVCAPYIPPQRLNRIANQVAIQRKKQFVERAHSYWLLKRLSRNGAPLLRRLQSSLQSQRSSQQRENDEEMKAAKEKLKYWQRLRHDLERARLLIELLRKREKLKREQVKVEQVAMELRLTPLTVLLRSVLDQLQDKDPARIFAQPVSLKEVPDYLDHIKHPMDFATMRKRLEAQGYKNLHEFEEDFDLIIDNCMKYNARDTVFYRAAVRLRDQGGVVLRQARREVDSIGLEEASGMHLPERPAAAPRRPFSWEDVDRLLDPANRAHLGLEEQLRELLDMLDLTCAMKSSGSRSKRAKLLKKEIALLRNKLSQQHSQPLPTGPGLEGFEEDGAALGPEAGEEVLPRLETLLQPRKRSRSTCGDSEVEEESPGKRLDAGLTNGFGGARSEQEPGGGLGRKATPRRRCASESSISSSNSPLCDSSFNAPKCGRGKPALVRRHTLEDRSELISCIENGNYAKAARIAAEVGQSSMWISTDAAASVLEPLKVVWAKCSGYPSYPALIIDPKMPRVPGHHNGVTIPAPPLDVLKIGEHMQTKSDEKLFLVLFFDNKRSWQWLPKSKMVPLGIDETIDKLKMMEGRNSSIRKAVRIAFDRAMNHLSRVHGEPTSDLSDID

[15] = biological target: T1, Bromodomain-containing protein 4; test: Binding affinity to human recombinant His6-tagged BRD4 bromodomain 1 (N44 to E168 residues) expressed in Escherichia coli BL21 (DE3) cells assessed as dissociation constant incubated for 1 hr by isothermal titration calorimetry

Compound: CNc1cc2onc(C)c2cc1NS(=O)(=O)c1cc(Br)ccc1OC
- ΔTm [1]: -0.1 °C
- ΔTm [2]: -0.1 °C
- ΔTm [3]: 2.1 °C
- IC50 [4]: 3020 nM
- deltaH [5]: -15.3 kcal/mol
- ΔTm [6]: 2.3 °C
- IC50 [7]: 150 nM
- ΔTm [8]: 0.3 °C
- IC50 [9]: 6430 nM
- deltaG [10]: -9.3 kcal/mol
- IC50 [11]: 6160 nM
- ΔTm [12]: 5.3 °C
- TdeltaS [13]: -6 kcal/mol
- ΔTm [14]: -0.4 °C
- Kd [15]: 164 nM

Compound: COc1cc2onc(C)c2cc1NS(=O)(=O)c1cc(Br)ccc1OC
- ΔTm [1]: 0.3 °C
- ΔTm [2]: 0.1 °C
- ΔTm [3]: 1.4 °C
- IC50 [4]: 630 nM
- deltaH [5]: -12.2 kcal/mol
- ΔTm [6]: 2 °C
- IC50 [7]: 130 nM
- ΔTm [8]: 0 °C
- IC50 [9]: 2620 nM
- deltaG [10]: -9.7 kcal/mol
- IC50 [11]: 1060 nM
- ΔTm [12]: 5.3 °C
- TdeltaS [13]: -2.5 kcal/mol
- ΔTm [14]: -0.1 °C
- Kd [15]: 82 nM

Compound: Cc1noc2ccc(-c3nc4ccc(N5CCOC[C@@H]5C)cc4n3CC3CCCCC3)cc12
- ΔTm [1]: -0.5 °C
- ΔTm [2]: -0.9 °C
- ΔTm [3]: 0.3 °C
- IC50 [4]: 290 nM
- deltaH [5]: -11.9 kcal/mol
- ΔTm [6]: 0.3 °C
- IC50 [7]: 180 nM
- ΔTm [8]: -0.6 °C
- IC50 [9]: 840 nM
- deltaG [10]: -9.7 kcal/mol
- IC50 [11]: 470 nM
- ΔTm [12]: 6.3 °C
- TdeltaS [13]: -2.2 kcal/mol
- ΔTm [14]: 0.3 °C
- Kd [15]: 81 nM

Compound: Cc1noc2c(Br)cc(-c3nc4ccc(N5CCOCC5)cc4n3CC3CCCCC3)cc12
- ΔTm [1]: -0.9 °C
- ΔTm [2]: -0.6 °C
- ΔTm [3]: 0 °C
- IC50 [4]: 500 nM
- deltaH [5]: -10.7 kcal/mol
- ΔTm [6]: -0.3 °C
- IC50 [7]: 300 nM
- ΔTm [8]: -0.6 °C
- IC50 [9]: 850 nM
- deltaG [10]: -9.3 kcal/mol
- IC50 [11]: 570 nM
- ΔTm [12]: 6 °C
- TdeltaS [13]: -1.4 kcal/mol
- ΔTm [14]: 0 °C
- Kd [15]: 159 nM
